The record followed here is the RNAGym collection of RNA variant scans (doi:10.1126/science.aae0568).

B1: tRNA (parent)
chain: GUUCCGUUGGCGUAAUGGUAACGCGUCUCCCUCCUAAGGAGAAGACUGCGGGUUCGAGUCCCGUACGGAACG

Variants at the floor of the assay were thinned out.

The variants in the series derive from B1. The experiment in a line: yeast fitness relative to wild type (ratio to wild type); higher = fitter; tRNA-Arg(CCU), competitive growth, 37 C, YPD. A digest of the protocol:
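The tRNA-Arg(CCU) gene variants were made by chemical synthesis with a 3% per-site mutation rate at 69 sites and inserted at the native genomic locus of Saccharomyces cerevisiae. After pooling, the strains were competed in YPD at 37°C for 24 hours in six parallel replicates. Gene amplicons from the start population and each end population were read by 100-nucleotide paired-end sequencing, and Darwinian fitness relative to wild type was taken from genotype frequency changes. Genotypes needed ≥ 100 starting reads, and estimates < 0.5 were set to 0.5.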
Take GUUCCGUUGGCGUAAUGGUAACGCGUCUCCCUCCUAAGGAGAAGACAGCGGGUCCGAGUCCCGUACGGAACG [U47A U54C]: the yeast fitness is 0.811.

As for GUUCCGUUGGCGUAAUGGUAACGCGUCUCCCUCCUAAGGAGAAGACCGCGGGUUCGAGUCCCGUCCGGAACG [U47C A65C], the yeast fitness was found to be 1.04. On to GUUCCGUUGGCGUAAUGGUAACGCGUCUCCCUCCUAAGGAGAAGACAGCGGGUUCGAGUCCCGUCCGGAACG [U47A A65C], for which the yeast fitness was 0.82. In the case of GUUCCGUUGGCGUAAUGGUAACGCGUCUCCCUCCUAAGGAGAAGACAGCGGGUUCGAGUCCCGUUCGGAACG [U47A A65U], the yeast fitness amounted to 0.68. GUUCCGUUGGCGUAAUGGUAACGCGUCUCCCUCCUAAGGAGAAGACCGCGGGUUCGAGUCCCAUACGGAACG [U47C G63A]: the yeast fitness was found to be 0.949. For the variant GUUCCGUUGGCGUAAUGGUAACGCGUCUCCCUCCUAAGGAGAAGACCGCGGGUUCGUGUCCCGUACGGAACG [U47C A57U], the yeast fitness came out at 0.623. Turning to GUUCCGUUGGCGUAAUGGUAACGCGUCUCCCUCCUAAGGAGAAGAUUGCGGGUCCAAGUCCCGUACGGAACG [C46U U54C G56A], the yeast fitness was found to be 0.642. With GUUCCGUUGGCGUAAUGGUAACGCGUCUCCCUCCUAAGGAGAAGACAGCGGGUUCGAGUCCCGUAUGGAACG [U47A C66U], the yeast fitness turned out to be 0.872. For the variant GUUCCGUUGGCGUAAUGGUAACGCGUCUCCCUCCUAAGGAGAAGACCGCGGGUUCGAGUCGCGUACGGAACG [U47C C61G], the yeast fitness is 0.671. For GUUCCGUUGGCGUAAUGGUAACGCGUCUCCCUCCUAAGGAGAAGACAGCGGGUUCGAGUCCCGUACGGAGCG [U47A A70G] the value was 0.921. As for GUUCCGUUGGCGUAAUGGUAACGCGUCUCCCUCCUAAGGAGAAGACAGCGGGUUCGAGUCCCGUACGGAUCG [U47A A70U], the yeast fitness was determined as 1.06. With GUUCCGUUGGCGUAAUGGUAACGCGUCUCCCUCCUAAGGAGAAGACCGCGGGUCCGAGUCCCGUACGGAACG [U47C U54C] the figure was 0.843. With GUUCCGUUGGCGUAAUGGUAACGCGUCUCCCUCCUAAGGAGAAGACUACGGGUUCGAGUCCCGUACGGACCG [G48A A70C] the figure was 0.956. Consider GUUCCGUUGGCGUAAUGGUAACGCGUCUCCCUCCUAAGGAGAAGACCGCGGGUUCGAGUCCCGUACGUAACG [U47C G68U], for which the yeast fitness came out at 1.1.

Regarding GUUCCGUUGGCGUAAUGGUAACGCGUCUCCCUCCUAAGGAGAAGACCGCGGGUUCGAGUCCCGUACGCAACG [U47C G68C], the yeast fitness amounted to 0.742. In the case of GUUCCGUUGGCGUAAUGGUAACGCGUCUCCCUCCUAAGGAGAAGACGGCGGGUUCGAGUCCCGCACGGAACG [U47G U64C], the yeast fitness is 0.622. For GUUCCGUUGGCGUAAUGGUAACGCGUCUCCCUCCUAAGGAGAAGACCGCGGGUUCGAGUCCCGUACUGAACG [U47C G67U] the value was 0.86. With GUUCCGUUGGCGUAAUGGUAACGCGUCUCCCUCCUAAGGAGAAGACCGCGGGUUCGAGUCCCGUACCGAACG [U47C G67C] the figure was 0.886. For GUUCCGUUGGCGUAAUGGUAACGCGUCUCCCUCCUAAGGAGAAGACAGCGGGUUCGAGACCCGGACGGAACG [U47A U59A U64G] the value was at most 0.5. As for GUUCCGUUGGCGUAAUGGUAACGCGUCUCCCUCCUAAGGAGAAGAUUGCGGGUCCGAGUCCCGUACGGCACG [C46U U54C A69C], the yeast fitness is 0.778. With GUUCCGUUGGCGUAAUGGUAACGCGUCUCCCUCCUAAGGAGAAGACGGCGGGUUCGAGUCCUGUACGGAACG [U47G C62U] the figure was 0.633; with GUUCCGUUGGCGUAAUGGUAACGCGUCUCCCUCCUAAGGAGAAGACCGCGGGUUCGGGUCCCGUUAGGCACG [U47C A57G A65U C66A A69C], at most 0.5. For GUUCCGUUGGCGUAAUGGUAACGCGUCUCCCUCCUAAGGAGAAGACGGAGGGUUCGAGUCCCAUACGAAACG [U47G C49A G63A G68A] the value was at most 0.5. GUUCCGUUGGCGUAAUGGUAACGCGUCUCCCUCCUAAGGAGAAGACAGCGGGAUCGAGUCCCGUACGGAACG [U47A U53A]: the yeast fitness was determined as 0.557. With GUUCCGUUGGCGUAAUGGUAACGCGUCUCCCUCCUAAGGAGAAGACCGCGGGUUCGAGUCCCGCACGGAACG [U47C U64C] the figure was 0.926.

GUUCCGUUGGCGUAAUGGUAACGCGUCUCCCUCCUAAGGAGAAGACCGAGGGUUCGAGUCCCGUGCGGAACG [U47C C49A A65G]: the yeast fitness is at most 0.5.

With GUUCCGUUGGCGUAAUGGUAACGCGUCUCCCUCCUAAGGAGAAGACAGCGGGUUAGAGUCCCGUACGAAACG [U47A C55A G68A], the yeast fitness is 0.532. For the variant GUUCCGUUGGCGUAAUGGUAACGCGUCUCCCUCCUAAGGAGAAGACAGCGGGUUCGAGUCCCGUCGGGAACG [U47A A65C C66G], the yeast fitness is at most 0.5. On to GUUCCGUUGGCGUAAUGGUAACGCGUCUCCCUCCUAAGGAGAAGACGGCGGGUUCGUGUACCGUACGGAACG [U47G A57U C60A], for which the yeast fitness came to 0.555. For GUUCCGUUGGCGUAAUGGUAACGCGUCUCCCUCCUAAGGAGAAGACGGCGGGUUCGAGUCCCGUACGGCACG [U47G A69C] the value was 0.69; for GUUCCGUUGGCGUAAUGGUAACGCGUCUCCCUCCUAAGGAGAAGACGGCGGGUUCGAGUCCCGUACGGUACG [U47G A69U], 0.764; for GUUCCGUUGGCGUAAUGGUAACGCGUCUCCCUCCUAAGGAGAAGACAGCGAGUUUGAGUCCCGUACGGAACG [U47A G51A C55U], 0.642.

For the variant GUUCCGUUGGCGUAAUGGUAACGCGUCUCCCUCCUAAGGAGAAGACUACGGGUUCGGGUCUUGUACGGAACG [G48A A57G C61U C62U], the yeast fitness is at most 0.5. With GUUCCGUUGGCGUAAUGGUAACGCGUCUCCCUCCUAAGGAGAAGACCGGGGGUUCGAGUCCCGUACGGAACG [U47C C49G] the figure was 0.909; with GUUCCGUUGGCGUAAUGGUAACGCGUCUCCCUCCUAAGGAGAAGACCCCGGGUUCGAGUCCCGUCCGGAACG [U47C G48C A65C], 0.619; with GUUCCGUUGGCGUAAUGGUAACGCGUCUCCCUCCUAAGGAGAAGACAGCGGGUUCGAGUCCCAUACGGAACG [U47A G63A], 0.823. With GUUCCGUUGGCGUAAUGGUAACGCGUCUCCCUCCUAAGGAGAAGACAGCGGCUUCGAGUCCCGUACGGAACG [U47A G52C], the yeast fitness stood at 0.581.
